Only some compounds are listed: those with a hit (about 1.8% of all), similar ones and a draw of the others.
SIAE inh: blocks human sialic acid acetylesterase; Q9HAT2; SIAE FP-Rh probe binding, fluorescence polarization; 370,000 compounds, 0.69% hits; inhibition, % at 9.66 µM;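 active means inhibition above a cutoff: mean of compounds within the control limits plus 3 SD of those, cut at about 17% in these data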;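 further: 0% = plate median of compound wells and 100% = probe without SIAE protein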
TCR-CD3 inh: human TCR-CD3 binding inhibition. inhibition, % at 9.4 µM. 360,000 compounds, 0.37% hits. TAMRA-labeled TCR probe fluorescence, biochemical; in the data active means inhibition above about 19%;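 further: recombinant mutant TCR 2C K166C tagged with TAMRA read by polarization; 0% = receptor in buffer alone and 100% = receptor with positive control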
ABHD4 inh: inhibits mouse alpha/beta hydrolase domain 4 | Q8VD66 | purified mABHD4, FP-Rh probe fluorescence polarization | inhibition, % at 8.92 µM | 370,000 compounds, 0.54% hits;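 active means inhibition exceeding the mean over every tested compound plus 3 SD, cut at about 30% in these data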;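 further: 0% = plate median of compound wells and 100% = S159A mutant with DMSO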
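Test system: mABHD4 protein | Buffer or medium: HEPES pH 7.0 buffer, 150 mM NaCl, 0.01% Pluronic F-127 | Probe or stimulus: FP-Rh fluorescent activity-based probe, added after compound pre-incubation | Timing: Pre-incubation 45 min, probe exposure 60 min, at 25 °C | Technique: Fluorescence polarization, excitation 525 nm, emission 598 nm, BODIPY TMR filters | Repeats: Single well per compound (singlicate)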
ARNT TACC3 PPI: ARNT/TACC3 interaction disruption. 390,000 compounds, 0.66% hits. AlphaScreen His-ARNT PAS-B/GST-TACC3 binding, luminescence; TACC3 fragment carries E629A point mutation. Q9Y6A5. inhibition, % at 9.99 µM;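 active means mean inhibition of replicates at least 50% and at least half of replicates each reaching 50%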;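 further: 0% = complete ARNT plus TACC3 wells and 100% = ARNT alone without TACC3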
HTRA1 inh: blocks human HTRA1 serine peptidase. 340,000 compounds, 0.5% hits. AID 504803. recombinant HTRA1, FP-rhodamine activity-based probe, fluorescence polarization. inhibition, % at 5.96 µM. Q92743; in the data active means inhibition above about 36%;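 further: 0% = enzyme with DMSO and 100% = wells lacking enzyme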
Target sequence (Q92743 whole entry, looked up): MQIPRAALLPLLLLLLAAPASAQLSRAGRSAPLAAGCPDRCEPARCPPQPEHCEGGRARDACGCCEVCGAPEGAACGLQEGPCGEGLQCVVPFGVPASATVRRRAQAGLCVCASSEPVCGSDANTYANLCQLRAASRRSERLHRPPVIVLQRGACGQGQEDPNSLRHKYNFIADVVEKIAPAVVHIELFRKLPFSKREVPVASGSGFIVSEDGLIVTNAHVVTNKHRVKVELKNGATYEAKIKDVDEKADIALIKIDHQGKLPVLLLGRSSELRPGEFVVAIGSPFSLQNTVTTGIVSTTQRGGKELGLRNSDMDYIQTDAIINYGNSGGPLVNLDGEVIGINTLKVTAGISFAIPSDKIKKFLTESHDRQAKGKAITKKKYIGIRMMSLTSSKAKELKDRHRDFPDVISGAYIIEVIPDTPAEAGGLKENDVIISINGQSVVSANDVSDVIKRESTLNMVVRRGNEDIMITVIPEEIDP
ABHD4 confirm: ABHD4 (mouse) inhibition, FP confirmation; shares compounds with ABHD4 inh; purified mABHD4, FP-Rh probe fluorescence polarization; inhibition, % at 8.92 µM; 1,800 compounds, 55% hits;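 active means mean inhibition across replicates above the hit cutoff set in the primary screen, cut at about 30% in these data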;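 further: 0% = wild-type ABHD4 with DMSO and 100% = catalytically dead S159A mutant with DMSO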
* marks the source's active call; other numbers are inactive results; nt = not tested or not shown; ! = a repeat was not active.

SMILES | SIAE inh | TCR-CD3 inh | ABHD4 inh | ARNT TACC3 PPI | HTRA1 inh | ABHD4 confirm
CCCCOc1ccc2c(c1)C(=O)c1cc(O)ccc1-2 | 9 | 5 | 44* | 19 | 35 | 54*
N#C/C(=C(/O)c1ccc2c(c1)OCO2)c1nc2cc(C(F)(F)F)ccc2s1 | 2 | 1 | 33* | -5 | -1 | 10
Cc1noc(C)c1NC(=O)Nc1ccc2c(c1)C(=O)N([C@H](C)CO)C[C@H](C)[C@@H](CN(C)C(=O)Nc1cccc3ccccc13)O2 | nt | nt | nt | -1 | nt | nt
CNC(=O)C[C@H]1CC[C@@H]2[C@H](COc3ccc(NC(=O)c4cscn4)cc3C(=O)N2C)O1 | nt | nt | nt | -1 | nt | nt
COc1cc(Cl)cc(C(c2c(C(=O)O)[nH]c3ccccc23)c2c(C(=O)O)[nH]c3ccccc23)c1O | 7 | 12 | 43* | 2 | 2 | 55*
C[C@H]1CN([C@@H](C)CO)C(=O)Cc2cc(NC(=O)Nc3ccc(C(F)(F)F)cc3)ccc2O[C@@H]1CN(C)Cc1ccc(C(=O)Nc2ccccc2N)cc1 | nt | nt | nt | -26 | nt | nt
COCCCNC(=S)NNC(=O)c1ccccn1 | 3 | 0 | 39* | 67* | 2 | 44*
O=C(CSc1nc2ccccc2c(=O)[nH]1)c1ccc(O)cc1O | 4 | -8 | -11 | -18 | -8 | nt
Cc1cccc(C(=O)NC(=S)NNC(=O)c2ccccc2Cl)c1 | 2 | 5 | 9 | 17 | 3 | nt
CN(C)c1ccc(N=C/C=C2\N(C)c3ccccc3C2(C)C)cc1 | -4 | -1 | 32* | 21 | 19 | 8
Cc1ccn2c(NCc3ccccc3)c(-c3cccc(SC4CCCCC4)c3)nc2c1 | 14 | 0 | 30* | -1 | 4 | 31*!
C/C(=C\C(=O)c1ccc(Cl)cc1)Nc1ccc(N2CCOCC2)cc1 | 4 | 3 | 16 | 4 | 2 | nt
CCCc1ccc(-c2cc(NC(=O)Cc3c[nH]c4ccccc34)ccc2Nc2cccnc2)cc1 | 11 | 9 | 42* | nt | nt | 39*
COc1ccc(C#Cc2ccc3c(c2)[C@@H]2[C@@H](CCN2C(=O)C2CCOCC2)[C@@H](CO)N3)cc1 | nt | nt | nt | -2 | nt | nt
COc1cccc(C2CC(c3ccc(NS(C)(=O)=O)cc3)=NN2C(=O)c2ccccc2)c1OC (configuration not stated) | 6 | 1 | 44* | nt | -10 | 55*
COc1ccc(C=CC(=O)c2ccc([N+](=O)[O-])cc2)cc1 | 0 | 5 | -2 | -7 | -1 | nt
Cc1cc(N/N=C/c2cccc(Cl)c2)nc(NCc2ccccc2)n1 | 8 | -5 | 40* | 5 | -35 | 60*
O=C(c1cc([N+](=O)[O-])ccc1Cl)N1CCN(c2ccc([N+](=O)[O-])cc2)CC1 | -1 | -1 | 40* | 3 | -5 | -3
C=CCN1CCN(Cc2cnc(Cl)s2)CC1 | -1 | 6 | 2 | -1 | 1 | nt
COc1ccc(OC)c(NC(=O)C(=O)/C=C(\O)c2cc(OC)ccc2OC)c1 | 1 | 1 | 35* | 0 | 13 | 2
Cc1nc(CNS(=O)(=O)c2cccc(F)c2)cs1 | -1 | -3 | 1 | 1 | 0 | nt
CC1CCCC(C)N1C(=O)COC(=O)CCC(=O)c1cccs1 (configuration not stated) | 5 | 9 | 60* | -4 | -2 | -7
CC(C)c1nc2ccc(NC(=O)C3CCCCC3)cc2[nH]1 | 5 | 1 | -2 | -6 | 3 | nt
Cc1cc(C)cc(Nc2ccc(C(=O)O)cc2[N+](=O)[O-])c1 | -2 | -1 | 32* | 22 | -1 | 54*
O=C(N/N=C/c1ccncc1)c1cc2ccccc2cc1O | 10 | -2 | 43* | 13 | 22 | 8
SMILES | SIAE inh | TCR-CD3 inh | ABHD4 inh | ARNT TACC3 PPI | HTRA1 inh | ABHD4 confirm
C[C@H](CO)N1C[C@H](C)[C@H](CN(C)C(=O)c2ccc3c(c2)OCO3)Oc2ncc(C3=CCCCC3)cc2C1=O | nt | nt | nt | -1 | nt | nt
CC(C)(C)/C(O)=C/c1nc2cc(Cl)ccc2oc1=O | -1 | -5 | 32* | -4 | 18 | 3
O=c1oc2ccccc2nc1/C=C(O)/C=C\c1ccccc1 | 4 | 3 | 33* | nt | 9 | 9
Cc1ccccc1NC(=O)Cc1nc(COC(=O)CCc2ccccc2)cs1 | -3 | 4 | 53* | -4 | -6 | 48*
COC(=O)[C@@H](Cc1c[nH]c2ccccc12)NCc1cccc(B(O)O)c1 | 3 | 6 | 67* | -3 | 11 | 61*
CN1C(=O)c2cc(NC(=O)c3ccccc3)ccc2OC[C@@H]2O[C@H](CC(=O)NCC3CC3)CC[C@H]21 | nt | nt | nt | 3 | nt | nt
CCN(CC)S(=O)(=O)c1ccc(N2CCCC2)c(C(=O)OCC(=O)Nc2cc(C)on2)c1 | -6 | -13 | 45* | 2 | -24 | 61*
CCOc1cccc(/C=N\NC(=O)c2cnccn2)c1O | 9 | nt | 4 | nt | nt | nt
Cc1noc(C)c1S(=O)(=O)N(C)C[C@@H]1Oc2ccc(NS(=O)(=O)c3ccccc3)cc2C(=O)N([C@@H](C)CO)C[C@@H]1C | nt | nt | nt | 10 | nt | nt
Cc1noc(C)c1NC(=O)NCC[C@@H]1CC[C@H](NC(=O)Nc2cccc(F)c2)[C@H](CO)O1 | nt | nt | nt | -17 | nt | nt
CC(=O)Nc1ccc(C=NNc2ccc(S(=O)(=O)Nc3ccccc3C(=O)O)cc2[N+](=O)[O-])cc1 | -3 | -5 | 55* | 13 | 35 | 77*
CC(=O)c1ccc(N2CCN(C(=O)c3ccc4c(=O)[nH]c5c(C(=O)NC6CCCC6)sc(=S)n5c4c3)CC2)cc1 | -5 | 7 | 34* | nt | nt | 27
Cc1ccc(S(=O)(=O)NCC[C@H]2CC[C@H](NC(=O)CCN3CCCCC3)[C@@H](CO)O2)cc1 | nt | nt | nt | 1 | nt | nt
C[C@@H]1CN([C@H](C)CO)S(=O)(=O)c2ccc(-c3cccc(F)c3)cc2O[C@H]1CN(C)C(=O)Nc1cc(F)ccc1F | nt | nt | nt | 1 | nt | nt
COc1cccc(Nc2nc(NCCO)c3ccccc3n2)c1 | 10 | -9 | 39* | 10 | 5 | 47*
C(=C\c1ccccc1)/CN1CCN(C(c2ccccc2)c2ccccc2)CC1 | 2 | 0 | 95* | 9 | -6 | 4
O=C(O)c1[nH]c2ccccc2c1C(c1c(F)cccc1Cl)c1c(C(=O)O)[nH]c2ccccc12 | 5 | 10 | 42* | 1 | -3 | 50*
CC(=O)N(C)C[C@@H]1Oc2ncc(C3=CCCC3)cc2C(=O)N([C@H](C)CO)C[C@H]1C | nt | nt | nt | 11 | nt | nt
CC1(C)CC(=O)C2=C(C1)OC(N)=C(C#N)C2c1cc2c(cc1[N+](=O)[O-])OCO2 (configuration not stated) | 5 | 4 | 34* | 1 | 8 | 2

Source: PubChem (several laboratories)
